In brackets after ≈: the same amount, converted by molar mass. Activity calls are given as the source filed them.
How the values were obtained:
[1] = molecular target: CYP2C19 (Homo sapiens, UniProt P33261); assay: Inhibition of human recombinant CYP2C19 at 10 uM; assay type: ADME
[2] = system: A549; assay: Cell cycle arrest in human A549 cells assessed as accumulation of cells at G2/M phase at IC50 concentration after 24 hrs by flow cytometry (reference value: 22%); assay type: functional
[3] = system: NCI-H358; assay: Cell cycle arrest in human NCI-H358 cells assessed as accumulation of cells at G2/M phase at IC50 concentration after 18 hrs by flow cytometry in presence of […] uM hydroxyurea for 18 hrs (reference value: 33%); assay type: functional
[4] = Cell cycle arrest in mouse BNL-SVA.8 cells assessed as accumulation of cells at G0/G1 phase at IC50 concentration after 48 hrs by flow cytometry (reference value: 64%); assay type: functional
How it was run: (§1)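 Normal (BNL CL2) and SV40 large T-antigen transformed (BNL SV A.8) mouse embryonic hepatic cells were treated at IC50 or IC70 concentration for 48 h. Analysis was by FACS, with apoptosis taken as % cells in the sub-G1 peak. Untreated cells served as control.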

[5] = Efflux ratio of permeability across basolateral to apical side over apical to basolateral side in human Caco2 cells; assay type: ADME, cell-based; details: Caco-2
[6] = system: A549; assay: Anticancer activity against p53+, pRb+ human A549 cells assessed as reduction in colony formation efficiency at 1.4 uM after 24 hrs by visual count/crystal violet staining method; assay type: functional; details: A549, 24 h
How it was run: (§2)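 Long-term survival assay. A549 and Calu-1 cells treated with a range of concentrations, colonies counted, efficiency expressed as percent of colonies versus untreated cultures. Means and standard deviations of three independent experiments.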

[7] = system: NCI-H358; assay: Cell cycle arrest in human NCI-H358 cells assessed as accumulation of cells at G0/G1 phase at IC50 concentration after 18 hrs by flow cytometry in presence of […] uM hydroxyurea for 18 hrs (reference value: 50%); assay type: functional
[8] = system: A549; assay: Induction of apoptosis in p53+, pRb+ human A549 cells assessed as fragmented nuclei/distrupted cell membrane after 24 hrs by DAPI staining-based flow cytometry; assay type: functional
[9] = system: NCI-H358; assay: Cell cycle arrest in human NCI-H358 cells assessed as accumulation of cells at G0/G1 phase at IC50 concentration after 12 hrs by flow cytometry in presence of nocodazole for 18 hrs (reference value: 40%); assay type: functional
[10] = Growth inhibition of mouse BNL-CL2 cells after 48 hrs by MTT assay; assay type: functional, cell-based; details: BNL CL.2, 48 h
How it was run: (§3)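 MTT cell proliferation assay. IC50 (µM) was defined as the concentration giving 50% inhibition of cell growth.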

[11] = system: A549; assay: Reduction Cdk1 level in p53+, pRb+ human A549 cells at IC50 concentration after 24 hrs by Western blot analysis
[12] = Terminal half life in BALB/c mouse at 1 mg/kg, iv; assay type: ADME, organism-based; set-up: dose 1 mg/kg, route intravenous; details: in vivo, read-out: beta t1/2 (converted)
How it was run: (§4)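 BALB/c mice given a single dose of 1.0 mg/kg IV or 10 mg/kg orally; plasma concentration followed over time and pharmacokinetic parameters derived from the time-concentration profile.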

[13] = molecular target: Tubulin (Homo sapiens) (UniProt P68371+Q9H4B7+P0DPH7+P68366+Q13509+Q71U36+P04350+Q3ZCM7+P07437+P68363+Q9BQE3+Q6PEY2+Q13885+Q9BVA1+Q9BUF5); assay: Inhibition of tubulin (unknown origin) polymerization assessed as decrease in Vmax measured at 5 uM by spectrophotometry; assay type: protein-complex assay
How it was run: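 Purified tubulin polymerisation followed as absorbance increase over about 4000 s. Vmax (mOD/min) is taken as the read-out, with final polymer mass also noted. Compound is tested at 2.5, 5, 10 and 25 µM alongside untreated control, paclitaxel 10 µM (enhancer) and nocodazole 10 µM (inhibitor). Curves are the average of three independent experiments.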

[14] = Growth inhibition of mouse BNL-SVA.8 cells after 48 hrs by MTT assay; assay type: functional; how it was run: as §3
[15] = Anticancer activity against p53 null, pRb+ human Calu1 cells assessed as reduction in colony formation efficiency at 3 uM after 24 hrs by visual count/crystal violet staining method; assay type: functional; details: Calu-1, 24 h; how it was run: as §2
[16] = Solubility in water; assay type: physicochemical
[17] = molecular target: Protein kinase C alpha type (Homo sapiens) (UniProt P17252); assay: Inhibition of human PKCalpha assessed as enzyme activity at 10 uM
[18] = system: MiaPaCa; assay: Effect on p21 level in p53His273 mutant, pRb+ human MiaPaCa cells at IC50 concentration after 48 hrs by Western blot analysis; assay type: functional
[19] = molecular target: Mitogen-activated protein kinase 1 (Homo sapiens) (UniProt P28482); assay: Inhibition of human MAPK1 assessed as enzyme activity at 10 uM
Sequence of Mitogen-activated protein kinase 1 (Homo sapiens) (P28482 whole entry, looked up): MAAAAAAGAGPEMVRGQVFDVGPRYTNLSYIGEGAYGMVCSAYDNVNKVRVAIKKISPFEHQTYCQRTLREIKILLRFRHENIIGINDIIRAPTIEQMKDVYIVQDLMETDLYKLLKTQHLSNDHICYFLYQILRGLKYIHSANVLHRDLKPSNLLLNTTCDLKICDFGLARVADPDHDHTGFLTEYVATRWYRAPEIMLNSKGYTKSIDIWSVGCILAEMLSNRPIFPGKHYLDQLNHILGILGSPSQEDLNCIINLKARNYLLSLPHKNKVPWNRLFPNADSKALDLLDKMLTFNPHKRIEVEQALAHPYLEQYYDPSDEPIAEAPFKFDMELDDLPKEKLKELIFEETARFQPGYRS

[20] = Cell cycle arrest in mouse BNL-CL2 cells assessed as accumulation of cells at G0/G1 phase at IC50 concentration after 48 hrs by flow cytometry (reference value: 57%); assay type: functional; how it was run: as §1
[21] = Growth inhibition of p53His273 mut, pRb+ human MiaPaCa cells after 48 hrs by MTT assay; assay type: functional; details: MIA PaCa-2, 48 h; how it was run: as §3
[22] = Cmax in BALB/c mouse at 1 mg/kg, iv; assay type: ADME, organism-based; set-up: dose 1 mg/kg, route intravenous; details: in vivo; how it was run: as §4
[23] = Maximum tolerated dose in ip dosed Swiss mouse assessed as body weight change treated for 5 days; assay type: ADME, organism-based; details: in vivo
How it was run: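 Swiss albino mice, 6 per group, are dosed intraperitoneally once daily for five days (Q1D x 5) at several doses. The formulation contains Tween 20. Body weight is tracked over a two-week study, and MTD is set as the dose giving >10% weight loss; a drop of >20% is rated highly significant.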

[24] = species on record: Homo sapiens; assay: Inhibition of human PKA assessed as enzyme activity at 10 uM
[25] = molecular target: Platelet-derived growth factor receptor (Homo sapiens) (UniProt P09619+P16234); assay: Inhibition of human PDGFR assessed as enzyme activity at 10 uM; assay type: protein-complex assay
[26] = molecular target: Cyclin-dependent kinase 5/CDK5 activator 1 (Homo sapiens) (UniProt Q00535+Q15078); assay: Inhibition of human CDK5/p35 assessed as enzyme activity at 10 uM; assay type: protein-complex assay
Sequence of Cyclin-dependent kinase 5/CDK5 activator 1 (Homo sapiens) (Q00535 whole entry): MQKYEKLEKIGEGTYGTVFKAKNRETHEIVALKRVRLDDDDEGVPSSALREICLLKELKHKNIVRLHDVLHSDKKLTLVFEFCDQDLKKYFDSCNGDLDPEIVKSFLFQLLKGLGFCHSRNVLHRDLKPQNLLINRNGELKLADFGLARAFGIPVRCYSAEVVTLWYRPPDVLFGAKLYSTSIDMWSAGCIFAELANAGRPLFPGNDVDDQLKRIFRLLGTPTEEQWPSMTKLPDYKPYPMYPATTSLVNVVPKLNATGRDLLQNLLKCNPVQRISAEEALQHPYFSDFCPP
Sequence of Cyclin-dependent kinase 5/CDK5 activator 1 (Homo sapiens) (Q15078 99-307 partner limits assumed): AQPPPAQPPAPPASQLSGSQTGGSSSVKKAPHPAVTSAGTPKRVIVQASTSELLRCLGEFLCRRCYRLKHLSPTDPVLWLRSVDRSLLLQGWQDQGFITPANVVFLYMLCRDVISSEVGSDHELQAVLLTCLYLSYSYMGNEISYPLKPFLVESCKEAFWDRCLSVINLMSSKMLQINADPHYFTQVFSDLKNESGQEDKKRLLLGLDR

[27] = Cell cycle arrest in mouse BNL-SVA.8 cells assessed as accumulation of cells at subG1 phase at IC70 concentration after 48 hrs by flow cytometry; assay type: functional; how it was run: as §1
[28] = molecular target: Dual specificity mitogen-activated protein kinase kinase 1 (Homo sapiens) (UniProt Q02750); assay: Inhibition of human MEK1 assessed as enzyme activity at 10 uM
Sequence of Dual specificity mitogen-activated protein kinase kinase 1 (Homo sapiens) (Q02750 whole entry): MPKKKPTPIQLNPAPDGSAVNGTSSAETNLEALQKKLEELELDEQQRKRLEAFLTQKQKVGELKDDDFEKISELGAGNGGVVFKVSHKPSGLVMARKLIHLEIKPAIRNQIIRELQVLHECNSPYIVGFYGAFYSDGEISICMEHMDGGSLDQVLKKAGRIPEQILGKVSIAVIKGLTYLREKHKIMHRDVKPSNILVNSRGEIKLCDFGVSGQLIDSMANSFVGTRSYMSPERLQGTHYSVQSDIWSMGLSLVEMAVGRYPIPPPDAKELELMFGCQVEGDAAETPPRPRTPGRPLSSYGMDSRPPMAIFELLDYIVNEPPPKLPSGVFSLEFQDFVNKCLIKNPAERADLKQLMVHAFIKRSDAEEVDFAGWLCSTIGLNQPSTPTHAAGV

[29] = Volume of distribution in BALB/c mouse at 1 mg/kg, iv; assay type: ADME, organism-based; set-up: dose 1 mg/kg, route intravenous; details: in vivo; how it was run: as §4
[30] = system: Mus musculus; assay: Toxicity in human NCI-H460 cells xenografted in SCID mouse at 100 mg/kg, ip relative to untreated control; assay type: organism-based; set-up: dose 100 mg/kg, route intraperitoneal; details: in vivo
How it was run: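 SCID female mice, 15-24 g, 6-8 weeks old, received 5.3 × 10^6 NCI-H460 cells subcutaneously on the dorsal side. Randomized at 4-6 mm tumors (about 6 days) into groups of 6 or 7, then dosed intraperitoneally for 9 consecutive days. Body weight recorded daily as percent of the start-of-treatment weight; >10% drop counted significant, >20% highly significant.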

[31] = Volume of distribution at steady state in BALB/c mouse at 1 mg/kg, iv; assay type: ADME, organism-based; set-up: dose 1 mg/kg, route intravenous; details: in vivo, read-out: Vdss; how it was run: as §4

Sequence of CYP2C19 (P33261 whole entry): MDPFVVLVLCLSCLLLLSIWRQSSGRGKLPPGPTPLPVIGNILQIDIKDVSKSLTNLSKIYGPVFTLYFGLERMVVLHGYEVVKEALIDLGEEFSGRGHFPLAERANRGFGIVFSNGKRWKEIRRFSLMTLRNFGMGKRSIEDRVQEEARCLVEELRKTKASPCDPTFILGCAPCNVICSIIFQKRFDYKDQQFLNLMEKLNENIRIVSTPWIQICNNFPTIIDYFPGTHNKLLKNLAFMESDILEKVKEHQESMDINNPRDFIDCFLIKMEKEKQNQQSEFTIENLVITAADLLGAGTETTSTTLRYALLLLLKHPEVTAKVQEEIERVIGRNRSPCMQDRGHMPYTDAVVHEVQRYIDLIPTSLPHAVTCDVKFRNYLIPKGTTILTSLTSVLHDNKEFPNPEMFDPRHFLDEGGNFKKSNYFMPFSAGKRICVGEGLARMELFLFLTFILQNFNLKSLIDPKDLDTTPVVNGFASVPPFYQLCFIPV

## CN(CCc1c[nH]c2ccccc12)C(=O)c1ccc(-c2ccccc2)cc1
[1]
  inhibition at 10 µM: 19%
[2]
  Activity: 89%
[3]
  Activity: 72%
[4]
  Activity: 31%
[5]
  efflux ratio: 1.1
[6]
  inhibition at 1.4 µM: 50%
[7]
  Activity: 16%
[8]
  Activity: Dose-dependent effect
[9]
  Activity: 7%
[10]
  IC50: 2.6 µM
[11]
  inhibition: Active
[12]
  half-life: 19.8 min
[13]
  Activity (milli optical density/minute): 2.1
[14]
  IC50: 3.8 µM
[15]
  inhibition at 3 µM: 50%
[16]
  solubility: 80 µg/mL (≈ 226 µM)
[17]
  inhibition: inactive
[18]
  Activity: inactive
[19]
  inhibition: inactive
[20]
  Activity: 34%
[21]
  IC50: 4 µM
[22]
  Cmax: 371 ng/mL
[23]
  MTD at 120 h: 1000 mg/kg
[24]
  inhibition: inactive
[25]
  inhibition: inactive
[26]
  inhibition: inactive
[27]
  Activity: 44%
[28]
  inhibition: inactive
[29]
  Vd: 2.52 L/kg
[30]
  Activity: Non-toxic
[31]
  Vd: 1.76 L/kg

From ChEMBL document CHEMBL3351368, “Biphenyl-4-carboxylic acid [2-(1H-indol-3-yl)-ethyl]-methylamide (CA224), a nonplanar analogue of fascaplysin, inhibits Cdk4 and tubulin polymerization: evaluation of in vitro and in vivo anticancer activity” (J Med Chem, 2014)
